Results: ChEMBL document CHEMBL4024803, “New Steroidal 4-Aminoquinolines Antagonize Botulinum Neurotoxin Serotype A in Mouse Embryonic Stem Cell Derived Motor Neurons in Postintoxication Model” (J Med Chem, 2018)
≈ marks a conversion by molar mass, not a printed value.

What was measured:
Plasma [1] = experiment: Protein binding in human plasma after 4 hrs by equilibrium dialysis method; assay type: ADME, cell-free
Outline: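 Equilibrium dialysis against buffer, 4 h at 37°C with shaking. After incubation both chambers were matrix-matched and protein-precipitated with cold acetonitrile/water/formic acid containing internal standard. Supernatants were analysed by LC-MS/MS. % free = buffer-chamber / plasma-chamber concentration × 100.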

[2] = Drug uptake in mouse serum at 600 mg/kg, po measured at 15 mins by UPLC-MS/MS method; assay type: ADME, organism-based; details: read-out: Drug uptake
Outline: (§1)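 Single oral dose (400 mg/kg, 7 mice; 600 mg/kg, 6 mice), dissolved in DMSO and suspended in 0.5% hydroxyethylcellulose–0.1% Tween 80. Blood taken by cardiac puncture under chloroform, one mouse per time point, 15–120 min. Serum proteins precipitated with 2 volumes acetonitrile; analysed by UPLC-MS/MS against blank human serum calibration. Half-life read from the concentration–time curve.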

[3] = Protein binding in mouse plasma at 600 mg/kg, po by ultra-centrifugation method; assay type: ADME, organism-based; details: read-out: PPB
[4] = Solubility of the compound at pH 7.4 by light scattering-based laser nephelometric method; assay type: physicochemical; details: buffer
Outline: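 Solubility measured by laser nephelometry (light scattering), pH 7.4, n=3.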

[5] = target: Botulinum neurotoxin type A (Clostridium botulinum) (UniProt P0DPI0); experiment: Inhibition of Clostridium botulinum BoNT/A holotoxin-mediated SNAP-25 cleavage in mouse HBG3 cell-derived motor neurons assessed as full length of SNAP-25 at 10 uM preincubated for 30 mins followed by intoxication measured after 4 hrs by Western blot method relative to control; set-up: scale not given: the % may be the effect or the level left
Cytochrome P450 2C19 = Cytochrome P450 2C19 (Homo sapiens, UniProt P33261); experiment: Inhibition of CYP2C19 (unknown origin) using CEC as substrate; assay type: ADME
Chain of Cytochrome P450 2C19 (P33261 whole entry): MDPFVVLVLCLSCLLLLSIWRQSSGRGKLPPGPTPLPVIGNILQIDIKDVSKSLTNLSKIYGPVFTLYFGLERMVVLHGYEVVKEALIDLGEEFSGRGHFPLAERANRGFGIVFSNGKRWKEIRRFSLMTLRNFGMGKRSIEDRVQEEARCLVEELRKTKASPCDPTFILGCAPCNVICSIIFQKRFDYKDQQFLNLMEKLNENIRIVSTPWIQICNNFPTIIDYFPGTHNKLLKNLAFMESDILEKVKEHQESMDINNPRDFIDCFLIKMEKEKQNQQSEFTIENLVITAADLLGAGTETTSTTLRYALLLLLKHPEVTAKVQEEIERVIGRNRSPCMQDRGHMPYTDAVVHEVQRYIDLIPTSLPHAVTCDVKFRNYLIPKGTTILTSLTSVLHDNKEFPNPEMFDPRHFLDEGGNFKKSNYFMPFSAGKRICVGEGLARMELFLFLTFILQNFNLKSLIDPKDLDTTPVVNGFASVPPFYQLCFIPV
Outline: (§2)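 Active CYP450 enzyme incubated at 37°C for a set time with a fluorogenic probe substrate (BQ, DBF or BFC for CYP3A4; CEC for CYP2C19; AMMC for CYP2D6). IC50 derived from net fluorescent signal.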

[6] = Solubility of the compound by spectrofluorimetric detection-based shake-flask method; assay type: physicochemical
Mus musculus [7] = experiment: Half life in mouse at 400 mg/kg, po by UPLC-MS/MS method; assay type: ADME, organism-based; details: in vivo; outline: as §1
Cytochrome P450 3A4 = Cytochrome P450 3A4 (Homo sapiens, UniProt P08684); experiment: Inhibition of CYP3A4 (unknown origin) using BQ as substrate; assay type: ADME; outline: as §2
Chain of Cytochrome P450 3A4 (P08684 whole entry): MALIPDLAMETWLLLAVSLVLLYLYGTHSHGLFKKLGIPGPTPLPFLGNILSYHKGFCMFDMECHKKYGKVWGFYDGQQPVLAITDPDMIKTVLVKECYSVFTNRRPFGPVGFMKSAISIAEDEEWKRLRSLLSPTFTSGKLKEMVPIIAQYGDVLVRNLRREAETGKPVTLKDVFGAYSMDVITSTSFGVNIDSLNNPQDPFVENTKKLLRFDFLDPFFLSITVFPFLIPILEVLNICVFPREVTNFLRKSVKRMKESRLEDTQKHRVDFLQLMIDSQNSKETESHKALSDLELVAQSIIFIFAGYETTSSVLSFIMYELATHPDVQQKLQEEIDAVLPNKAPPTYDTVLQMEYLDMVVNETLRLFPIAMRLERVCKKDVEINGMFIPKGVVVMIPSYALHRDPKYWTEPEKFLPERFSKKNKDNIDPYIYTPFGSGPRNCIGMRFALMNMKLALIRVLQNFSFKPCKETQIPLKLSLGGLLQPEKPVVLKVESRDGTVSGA

Mus musculus [8] = experiment: Cmax in mouse at 600 mg/kg, po by UPLC-MS/MS method; assay type: ADME, organism-based; set-up: dose 600 mg/kg, route oral; details: in vivo; outline: as §1
[9] = Protein binding in mouse plasma at 400 mg/kg, po by ultra-centrifugation method; assay type: ADME, organism-based; details: read-out: PPB
Mus musculus [10] = experiment: Tmax in mouse at 600 mg/kg, po by UPLC-MS/MS method; assay type: ADME, organism-based; details: in vivo
Outline: (§3)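 Single oral dose in DMSO suspended in 0.5% hydroxyethylcellulose–0.1% Tween 80, given to 7 (400 mg/kg) or 6 (600 mg/kg) mice. Serum came from cardiac puncture under chloroform, one mouse per time point, 15–120 min. Acetonitrile-precipitated serum was analysed by UPLC-MS/MS against calibration in blank human serum.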

[11] = target: Botulinum neurotoxin type A (Clostridium botulinum) (UniProt P0DPI0); experiment: Inhibition of Clostridium botulinum BoNT/A holotoxin-mediated SNAP-25 cleavage in mouse HBG3 cell-derived motor neurons assessed as full length of SNAP-25 at 20 uM preincubated for 30 mins followed by intoxication measured after 4 hrs by Western blot method relative to control; set-up: scale not given: the % may be the effect or the level left
Mus musculus [12] = experiment: Toxicity in mouse assessed as effect on appearance at 400 to 600 mg/kg, po administered as single dose measured 2 times a day for 30 days; assay type: organism-based; details: in vivo, 720 h
Outline: (§4)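 Two groups of 5 healthy mice each received one oral dose, 400 or 600 mg/kg. Survival, appearance and behaviour were followed for 30 days. Non-toxic was defined as all 5 surviving with normal appearance and behaviour.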

Mus musculus [13] = experiment: Toxicity in mouse assessed as effect on behavior at 400 to 600 mg/kg, po administered as single dose measured 2 times a day for 30 days; assay type: organism-based; details: in vivo, 720 h; outline: as §4
Liver [14] = experiment: Half life in mouse liver microsomes; assay type: ADME, microsome
Outline: (§5)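 Substrate-depletion assay: compound incubated with human or mouse liver microsomes for 1 h at 37°C. Half-life and intrinsic clearance derived from compound loss.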

[15] = Drug uptake in mouse serum at 400 mg/kg, po measured at 30 mins by UPLC-MS/MS method; assay type: ADME, organism-based; details: read-out: Drug uptake; outline: as §1
Serum = experiment: Drug uptake in mouse serum at 400 mg/kg, po measured at 90 mins by UPLC-MS/MS method; assay type: ADME, organism-based; details: in vivo, 1.5 h, BLD = below limit of detection; outline: as §1
[16] = target: Botulinum neurotoxin type A (Clostridium botulinum) (UniProt P0DPI0); experiment: Inhibition of Clostridium botulinum BoNT/A light chain at 20 uM using P39 as substrate preincubated for 10 mins followed by substrate addition measured after 10 mins by HPLC method relative to control
Outline: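 Purified BoNT/A light chain (20 nM) with 0.2 mg/mL BSA in 50 mM HEPES pH 7.4, preincubated with compound for 10 min at room temperature. Cleavage fragments were separated by reversed-phase HPLC (214/280 nm). Percent inhibition was taken from fragment peak areas with vs without compound. Mean of three experiments.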

[17] = Drug uptake in mouse serum at 600 mg/kg, po measured at 60 mins by UPLC-MS/MS method; assay type: ADME, organism-based; details: read-out: Drug uptake; outline: as §1
Mus musculus [18] = experiment: Drug metabolism in mouse assessed as M+16 metabolite formation at 400 to 600 mg/kg, po by UPLC-MS/MS method; assay type: ADME, organism-based; details: in vivo
Mus musculus [19] = experiment: Drug metabolism in mouse assessed as monoacetylated metabolite formation at 400 to 600 mg/kg, po by UPLC-MS/MS method; assay type: ADME, organism-based; details: in vivo
[20] = target: Botulinum neurotoxin type A (Clostridium botulinum) (UniProt P0DPI0); experiment: (§6) Inhibition of Clostridium botulinum BoNT/A light chain using P39 as substrate preincubated for 10 mins followed by substrate addition measured after 10 mins by HPLC method
[21] = target: Botulinum neurotoxin type A (Clostridium botulinum, UniProt P0DPI0); experiment: as §6
[22] = Drug uptake in mouse serum at 600 mg/kg, po measured at 120 mins by UPLC-MS/MS method; assay type: ADME, organism-based; details: read-out: Drug uptake; outline: as §1
Mus musculus [23] = experiment: Toxicity in mouse assessed as effect on survival at 400 to 600 mg/kg, po administered as single dose measured after 30 days; assay type: organism-based; details: in vivo, 720 h; outline: as §4
Mus musculus [24] = experiment: Drug metabolism in mouse assessed as M+32 metabolite formation at 400 to 600 mg/kg, po by UPLC-MS/MS method; assay type: ADME, organism-based; details: in vivo
Liver [25] = experiment: Intrinsic clearance in mouse liver microsomes after 1 hr; assay type: ADME, microsome; outline: as §5
[26] = Drug uptake in mouse serum at 400 mg/kg, po measured at 22 mins by UPLC-MS/MS method; assay type: ADME, organism-based; details: read-out: Drug uptake; outline: as §1
Plasma [27] = experiment: Metabolic stability in human plasma assessed as compound remaining after 1 hr; assay type: ADME, cell-free
Outline: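 Compound incubated in human plasma for 1 h at 37°C; percent remaining determined.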

Mus musculus [28] = experiment: Drug metabolism in mouse assessed as (3alpha,5beta,7alpha,12alpha)-3-Amino-24-({4-[(7-chloroquinolin-4-yl)amino]butyl}amino)cholane-7,12-diol formation at 400 to 600 mg/kg, po by UPLC-MS/MS method; assay type: ADME, organism-based; details: in vivo
Mus musculus [29] = experiment: Time at which drug concentration stays above 3 uM in mouse at 400 mg/kg, po by UPLC-MS/MS method; assay type: ADME, organism-based; details: in vivo; outline: as §3
Mus musculus [30] = experiment: AUC (0 to 120 mins) in mouse at 400 mg/kg, po by UPLC-MS/MS method; assay type: ADME, organism-based; set-up: dose 400 mg/kg, time < 2 hr, route oral; details: in vivo, 2 h

With CC(=O)O[C@H]1C[C@H]2[C@@H]([C@H](OC(C)=O)C[C@@H]3C[C@H](N)CC[C@@]32C)[C@@H]2CC[C@H]([C@H](C)CCCNCCCCNc3ccnc4cc(Cl)ccc34)[C@@]12C the PPB (Plasma [1]) was > 99%, the concentration at 0.25 h [2] was 11.9 µM and the fraction unbound [3] was < 0.01. For the same compound, the solubility kinetic [4] was > 50 µg/mL, the Activity [5] was 72% and the IC50 (Cytochrome P450 2C19) was 5 µM. For the same compound, the solubility thermodynamic [6] was 640 µg/mL (≈ 902 µM), the t1/2 (Mus musculus [7]) was 43 min and the IC50 (Cytochrome P450 3A4) was 1.1 µM. The Cmax (Mus musculus [8]) was 11.9 µM, the fraction unbound [9] was < 0.01 and the Tmax (Mus musculus [10]) was 15 min. The Activity [11] was 88%, the Activity (Mus musculus [12]) was “Non-Toxic” and the Activity (Mus musculus [13]) was “Non-Toxic”. The t1/2 (Liver [14]) was > 60 min, the concentration at 0.5 h [15] was 4 µM and the Drug uptake (Serum) was “Bld”. The inhibition [16] was 66%, the concentration at 1 h [17] was 2.5 µM and the Drug metabolism (Mus musculus [18]) was “Metabolite_Notdetected”. The Drug metabolism (Mus musculus [19]) was “Metabolite_Notdetected”, the inhibition [20] was “Dose-dependent effect” and the IC50 [21] was 4.5 µM. For the same compound, the concentration at 2 h [22] was 2.4 µM, the Activity (Mus musculus [23]) was “Non-Toxic” and the Drug metabolism (Mus musculus [24]) was “Metabolite_Notdetected”. The CLH (Liver [25]) was < 23 µL/min/mg, the concentration at 22 min [26] was 7.8 µM and the Stability (Plasma [27]) was > 85%. For the same compound, the Drug metabolism (Mus musculus [28]) was “Metabolite_Notdetected”, the Time (Mus musculus [29]) was > 45 min and the AUC (Mus musculus [30]) was 253 µM·min.
